In brackets after ≈: the same amount, converted by molar mass. Activity calls are given as the source filed them. No cut-off for these calls is given here.
Experiments:
[1] = system: Pseudomonas aeruginosa; assay: Antimicrobial activity against oprD-deficient Pseudomonas aeruginosa PAO1 by broth macrodilution method; assay type: functional
[2] = system: Pseudomonas aeruginosa; assay: Antimicrobial activity against Pseudomonas aeruginosa PAO1 expressing derepressed chromosomal AmpC mutant by broth macrodilution method; assay type: functional
[3] = system: Pseudomonas aeruginosa; assay: Antimicrobial activity against wild type Pseudomonas aeruginosa PAO1 by broth macrodilution method; assay type: functional
[4] = system: Pseudomonas aeruginosa; assay: Antimicrobial activity against oprD-deficient Pseudomonas aeruginosa PAO1 in hollow fiber system based pharmacokinetic-pharmacodynamic model assessed as reduction in bacterial count at 1 g administered at 4 hrs infusion regimen by time-kill assay; assay type: functional
Outline: (§1)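 Hollow-fiber PK/PD model at 35°C, humidified. 15 ml late-log Mueller-Hinton II culture (circa 1 × 10^8 CFU/ml) per cartridge. Drug injected into the central reservoir by 0.5–4 h infusion every 6 or 8 h, run for 10 days. Samples taken at 0, 0.17, 1, 2, 3, 4, 6, 8 and 10 days, centrifuged and resuspended in saline to limit carryover. Counted on drug-free Mueller-Hinton II agar after 24 h at 35°C. Cell kill taken from counts at 24 h of exposure.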

[5] = system: Pseudomonas aeruginosa; assay: Antimicrobial activity against oprD-deficient Pseudomonas aeruginosa PAO1 in hollow fiber system based pharmacokinetic-pharmacodynamic model assessed as reduction in bacterial count at 1 g administered at 4 hrs infusion regimen every 8 hrs by time-kill assay; assay type: functional, organism-based; outline: as §1
[6] = system: Pseudomonas aeruginosa; assay: Antimicrobial activity against wild type Pseudomonas aeruginosa PAO1 in hollow fiber system based pharmacokinetic-pharmacodynamic model assessed as reduction in bacterial count at 1 g administered at 4 hrs infusion regimen every 8 hrs by time-kill assay; assay type: functional; outline: as §1
[7] = system: Pseudomonas aeruginosa; assay: Antimicrobial activity against wild type Pseudomonas aeruginosa PAO1 in hollow fiber system based pharmacokinetic-pharmacodynamic model assessed as reduction in bacterial count at 500 mg administered at 4 hrs infusion regimen every 8 hrs by time-kill assay; assay type: functional; outline: as §1
[8] = system: Pseudomonas aeruginosa; assay: Antimicrobial activity against wild type Pseudomonas aeruginosa PAO1 in hollow fiber system based pharmacokinetic-pharmacodynamic model assessed as reduction in bacterial count at 500 mg administered at 1 hr infusion regimen every 8 hrs by time-kill assay; assay type: functional; outline: as §1
[9] = system: Pseudomonas aeruginosa; assay: Antimicrobial activity against oprD-deficient Pseudomonas aeruginosa PAO1 in hollow fiber system based pharmacokinetic-pharmacodynamic model assessed as reduction in bacterial count at 1 g administered at 1 hr infusion regimen every 8 hrs by time-kill assay; assay type: functional; outline: as §1
[10] = system: Pseudomonas aeruginosa; assay: Antimicrobial activity against oprD-deficient Pseudomonas aeruginosa PAO1 in hollow fiber system based pharmacokinetic-pharmacodynamic model assessed as reduction in bacterial count at 500 mg administered at 1 hr infusion regimen every 8 hrs by time-kill assay; assay type: functional; outline: as §1

Row | Structure (SMILES) | MIC [1] | MIC [2] | MIC [3] | log10CFU/ml [4] | Activity [5] | log10CFU/ml [6] | log10CFU/ml [7] | log10CFU/ml [8] | log10CFU/ml [9] | log10CFU/ml [10]
1 | C[C@@H](O)[C@H]1C(=O)N2C(C(=O)O)=C(SCCNC=N)C[C@H]12 [IMIPENEM ANHYDROUS] | 16 µg/mL (≈ 53.4 µM) | 2 µg/mL (≈ 6.68 µM) | 2 µg/mL (≈ 6.68 µM) |  |  |  |  |  |  | 
2 | C[C@@H](O)[C@H]1C(=O)N2C(C(=O)O)=C(S[C@@H]3CN[C@H](CNS(N)(=O)=O)C3)[C@H](C)[C@H]12 [DORIPENEM] | 2 µg/mL (≈ 4.76 µM) | 2 µg/mL (≈ 4.76 µM) | 1 µg/mL (≈ 2.38 µM) | 4.24 | Active | 5.4 | 4.07 | 3.71 | 3.47 | 3.12

— ChEMBL document CHEMBL1255474, “Impact of different carbapenems and regimens of administration on resistance emergence for three isogenic Pseudomonas aeruginosa strains with differing mechanisms of resistance” (2010)
